Three compounds from ChEMBL document CHEMBL1147268, “New triterpene glycosides from the stems of Anomospermum grandifolium” (2003) can be followed below.

Values after ≈ are worked out from the molar mass of the structure shown. Active and inactive are the calls of the source. No cut-off for these calls is given here.

The subject of assay [1] is Enterococcus faecalis. Nature of the assay: Antibacterial activity against Enterococcus faecalis ATCC 29212 at 120 ug/mL after 18 hrs by broth microdilution method. The format is functional, organism-based. In a few lines:
(§1)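 Broth microdilution in Mueller Hinton broth in 96-well plates, run in duplicate following NCCLS guidance. Pure compounds were tested at dilution intervals up to a top concentration of 120 or 250 µg/mL. Plates were incubated 18 h at 37 °C and read from below with a reflective viewer. DMSO served as blank control and ampicillin as positive control.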

In assay [2] the test system is Staphylococcus aureus. Nature of the assay: Antibacterial activity against Staphylococcus aureus ATCC 25923 at 120 ug/mL after 18 hrs by broth microdilution method. The format is functional, organism-based. The gist of the method:
as §1

Assay [3] deals with Escherichia coli. Nature of the assay: Antibacterial activity against Escherichia coli ATCC 25922 at 120 ug/mL after 18 hrs by broth microdilution method. It counts as functional, organism-based. In a few lines:
as §1

Assay [4] relates to Pseudomonas aeruginosa. As to the kind of experiment: Antibacterial activity against Pseudomonas aeruginosa ATCC 27853 at 120 ug/mL after 18 hrs by broth microdilution method. It counts as functional, organism-based. In a few lines:
as §1

In another assay the test system is Candida albicans. Nature of the assay: Antifungal activity against Candida albicans ATCC 3153 after 18 hrs by broth microdilution method. The format is functional. The note with it: ATCC 3153, 18 h. The gist of the method:
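Candida albicans ATCC 3153 was tested by broth microdilution in Sabouraud broth in 96-well plates, in duplicate, per NCCLS. Pure compounds were tested at varied dilution intervals. Plates were incubated 18 h at 37 °C and read from below with a reflective viewer. MIC was taken from the growth end point. DMSO served as blank control and ketoconazole as positive control.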

The subject of assay [5] is Enterococcus faecalis. As to the kind of experiment: Antibacterial activity against Enterococcus faecalis ATCC 29212 at 250 ug/mL after 18 hrs by broth microdilution method. The format is functional, organism-based. In a few lines: as §1
Assay [6] relates to Staphylococcus aureus. Nature of the assay: Antibacterial activity against Staphylococcus aureus ATCC 25923 at 250 ug/mL after 18 hrs by broth microdilution method. It counts as functional, organism-based. In a few lines: as §1
Assay [7] has as its system Escherichia coli. As to the kind of experiment: Antibacterial activity against Escherichia coli ATCC 25922 at 250 ug/mL after 18 hrs by broth microdilution method. It counts as functional, organism-based. The gist of the method:
as §1

In assay [8] the test system is Pseudomonas aeruginosa. Nature of the assay: Antibacterial activity against Pseudomonas aeruginosa ATCC 27853 at 250 ug/mL after 18 hrs by broth microdilution method. The format is functional, organism-based. The gist of the method: as §1

In the case of `CC(C)=C[C@H]1C[C@](C)(O)[C@@H]2[C@H]3CC[C@@H]4[C@@]5(C)CC[C@H](O[C@@H]6OC[C@H](O)[C@H](O[C@@H]7O[C@H](CO)[C@@H](O)[C@H](O)[C@H]7O)[C@H]6O[C@@H]6O[C@@H](CO)[C@H](O)[C@H]6O)C(C)(C)[C@@H]5CC[C@@]4(C)[C@@]34CO[C@@]2(C4)O1`, the outcome in the assay with Enterococcus faecalis [1], in the assay on Staphylococcus aureus [2], in the assay on Escherichia coli [3] and in the assay on Pseudomonas aeruginosa [4] was inactive.
Regarding `CC(=O)N1CCN(c2ccc(OCC3COC(Cn4ccnc4)(c4ccc(Cl)cc4Cl)O3)cc2)CC1` (stereo not given) [KETOCONAZOLE], the minimal inhibitory concentration (MIC) in the assay on Candida albicans worked out at 0.1 µg/mL (≈ 0.188 µM).
Turning to `CC(C)=C[C@H]1C[C@](C)(O)[C@@H]2[C@H]3CC[C@@H]4[C@@]5(C)CC[C@H](O[C@@H]6OC[C@H](O)[C@H](O[C@@H]7O[C@H](CO[C@@H]8O[C@H](CO)[C@@H](O)[C@H](O)[C@H]8O)[C@@H](O)[C@H](O)[C@H]7O)[C@H]6O[C@@H]6O[C@@H](CO)[C@H](O)[C@H]6O)C(C)(C)[C@@H]5CC[C@@]4(C)[C@@]34CO[C@@]2(C4)O1`, the outcome with Enterococcus faecalis [5], with Staphylococcus aureus [6], with Escherichia coli [7] and in the assay on Pseudomonas aeruginosa [8] was inactive. This compound showed an MIC against Candida albicans of 250 µg/mL (≈ 236 µM).
